The text below walks through data of ChEMBL document CHEMBL4699498 (J Med Chem, 2020).

Series [1] can be described thus: AUCall in ICR mouse at 25 mg/kg, ip by LC-tandem mass spectrometry analysis. Further details: dose 25 mg/kg. Particulars: in vivo. It is filed as ADME, organism-based. In a few lines: (§1)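 Female ICR mice (20-23 g, 6-7 weeks old, n = 3) received a single 25 mg/kg intraperitoneal dose formulated in 5% DMSO/15% Solutol HS15/80% D5W. Plasma was sampled at 0.5, 1, 2, 4, 6, 8 and 24 h and protein-precipitated with methanol. Compound was quantified by LC-MS/MS against a standard curve.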

In series [2] the test system is PC-3. The experiment in a line: Antiproliferation activity against human PC-3 assessed as cell growth inhibition incubated for 7 days by CCK-8 assay. The class given is functional, cell-based. The conditions noted are these: time 7.0 day. In a few lines: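 Cells were sub-cultured at least twice and seeded for 24 h before dosing. Compounds came from 10 mM DMSO stocks, given as 10 points of 3-fold serial dilution starting at 10-20 μM. Incubation was about 7 days (Capan-1 13 days) at 37 °C, 5% CO2. Read-out was CCK-8 absorbance at 450 nm, as % growth versus DMSO wells (duplicate wells). IC50 was fitted by nonlinear regression; three independent experiments.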
For orientation: Tetrazolium dyes change colour on reduction, which living cells bring about.

The target in series [3] is T1, Protein cereblon/Poly [ADP-ribose] polymerase 1 (Homo sapiens, UniProt P09874+Q96SW2). The experiment in a line: Protac activity at CRBN/PARP1 in human MDA-MB-436 cells assessed as induction of PARP1 degradation at 30 nM incubated for 24 hrs in presence of 0.1 to 1 uM CRBN ligand pomalidomide by Western blot analysis. Background: A western blot detects proteins with antibodies after separation by electrophoresis.
Target sequence in this assay (P09874 2-1014 limits assumed): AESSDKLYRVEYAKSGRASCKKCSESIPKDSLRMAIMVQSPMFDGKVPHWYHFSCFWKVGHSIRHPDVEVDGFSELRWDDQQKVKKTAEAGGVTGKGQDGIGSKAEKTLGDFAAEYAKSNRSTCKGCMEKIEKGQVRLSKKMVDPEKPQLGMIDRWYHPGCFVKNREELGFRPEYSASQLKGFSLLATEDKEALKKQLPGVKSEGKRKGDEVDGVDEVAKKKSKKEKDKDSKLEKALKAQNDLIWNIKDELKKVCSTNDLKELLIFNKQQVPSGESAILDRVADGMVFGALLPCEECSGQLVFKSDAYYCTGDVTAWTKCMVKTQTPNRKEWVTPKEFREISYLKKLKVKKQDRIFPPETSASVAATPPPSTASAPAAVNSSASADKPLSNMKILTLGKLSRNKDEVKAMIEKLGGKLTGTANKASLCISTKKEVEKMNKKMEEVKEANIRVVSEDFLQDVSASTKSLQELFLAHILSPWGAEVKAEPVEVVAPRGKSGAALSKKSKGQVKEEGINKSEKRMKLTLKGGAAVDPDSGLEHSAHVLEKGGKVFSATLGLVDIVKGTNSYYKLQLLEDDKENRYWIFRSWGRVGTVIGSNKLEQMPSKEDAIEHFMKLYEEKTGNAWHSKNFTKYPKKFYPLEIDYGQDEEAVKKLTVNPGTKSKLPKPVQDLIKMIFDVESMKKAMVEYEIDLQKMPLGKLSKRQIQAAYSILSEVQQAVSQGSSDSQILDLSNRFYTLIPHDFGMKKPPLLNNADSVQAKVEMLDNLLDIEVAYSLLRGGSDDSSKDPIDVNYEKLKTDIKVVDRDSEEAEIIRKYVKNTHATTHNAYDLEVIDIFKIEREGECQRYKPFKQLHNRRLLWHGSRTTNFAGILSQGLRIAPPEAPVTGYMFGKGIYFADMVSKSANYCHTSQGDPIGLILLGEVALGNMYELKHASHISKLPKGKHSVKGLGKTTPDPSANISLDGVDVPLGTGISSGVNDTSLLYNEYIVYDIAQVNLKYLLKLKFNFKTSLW
Target sequence in this assay (Q96SW2 whole entry partner): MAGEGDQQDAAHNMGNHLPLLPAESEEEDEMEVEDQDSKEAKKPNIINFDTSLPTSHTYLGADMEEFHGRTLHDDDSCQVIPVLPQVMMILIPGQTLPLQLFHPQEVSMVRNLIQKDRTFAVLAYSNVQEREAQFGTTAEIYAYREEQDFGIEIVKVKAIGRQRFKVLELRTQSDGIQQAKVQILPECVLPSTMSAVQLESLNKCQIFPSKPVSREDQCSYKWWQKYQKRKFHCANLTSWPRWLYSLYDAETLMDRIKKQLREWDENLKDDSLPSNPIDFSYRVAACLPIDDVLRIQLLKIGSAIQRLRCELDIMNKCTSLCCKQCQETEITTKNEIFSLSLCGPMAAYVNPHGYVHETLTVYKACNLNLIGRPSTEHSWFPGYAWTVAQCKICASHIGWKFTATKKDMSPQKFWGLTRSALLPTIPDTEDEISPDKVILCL

Series [4] relates to L02. The experiment in a line: Cytotoxicity against human L02 cells assessed as reduction in cell viability incubated for 120 hrs by CCK-8 assay. The class given is cell-based. The conditions noted are these: l02, 120 h.
The target of series [5] is T1, Protein cereblon/Poly [ADP-ribose] polymerase 1. Put plainly: Protac activity at CRBN/PARP1 in human SW-620 cells assessed as induction of PARP1 degradation at 30 nM measured after 2 hrs by Western blot analysis.
Target sequence in this assay (P09874 2-1014 limits assumed): as the sequence (P09874 2-1014 limits assumed) above
Target sequence in this assay (Q96SW2 whole entry partner): as the sequence (Q96SW2 whole entry partner) above
Series [6] in a line: Plasma concentration in ICR mouse at 25 mg/kg, ip at 4 hrs postinjection by LC-tandem mass spectrometry analysis. It is filed as ADME, organism-based. In a few lines:
as §1

Series [7] deals with T1, Protein cereblon/Poly [ADP-ribose] polymerase 1. The experiment in a line: Protac activity at CRBN/PARP1 in human MDA-MB-436 cells assessed as induction of PARP1 degradation at 30 nM measured after 2 hrs by Western blot analysis.
Target sequence in this assay (P09874 2-1014 limits assumed): as the sequence (P09874 2-1014 limits assumed) above
Target sequence in this assay (Q96SW2 whole entry partner): as the sequence (Q96SW2 whole entry partner) above
Series [8] has the same target. Put plainly: Protac activity at CRBN/PARP1 in human 22Rv1 cells assessed as induction of PARP1 degradation at 30 nM incubated for 1 to 24 hrs by Western blot analysis. It is filed as cell-based. Particulars: time hrs 1-24.
Target sequence in this assay (P09874 2-1014 limits assumed): as the sequence (P09874 2-1014 limits assumed) above
Target sequence in this assay (Q96SW2 whole entry partner): as the sequence (Q96SW2 whole entry partner) above
The target is the same in series [9]. The experiment in a line: Protac activity at CRBN/PARP1 in human MDA-MB-436 cells assessed as induction of PARP1 degradation at 30 nM incubated for 24 hrs in presence of proteasome inhibitor carfilzomib by Western blot analysis.
Target sequence in this assay (P09874 2-1014 limits assumed): as the sequence (P09874 2-1014 limits assumed) above
Target sequence in this assay (Q96SW2 whole entry partner): as the sequence (Q96SW2 whole entry partner) above
A short description of series [10]: Cytotoxicity against […] H9c2 cells assessed as reduction in cell viability incubated for 120 hrs by CCK-8 assay. The conditions noted are these: h9c2, 120 h. The class given is cell-based.
Series [11] is described as follows: Plasma concentration in ICR mouse at 25 mg/kg, ip at 0.25 hrs postinjection by LC-tandem mass spectrometry analysis. The class given is ADME, organism-based.
Series [12] has as its target T1, Protein cereblon/Poly [ADP-ribose] polymerase 1. Put plainly: Protac activity at CRBN/PARP1 in human SW-620 cells assessed as induction of PARP1 degradation at 30 nM incubated for 24 hrs in presence of 0.1 to 1 uM PARP1 inhibitor olaparib by Western blot analysis. The class given is cell-based.
Target sequence in this assay (P09874 2-1014 limits assumed): as the sequence (P09874 2-1014 limits assumed) above
Target sequence in this assay (Q96SW2 whole entry partner): as the sequence (Q96SW2 whole entry partner) above
Series [13] shares this target. The experiment in a line: Protac activity at CRBN/PARP1 in human MDA-MB-436 cells assessed as induction of PARP1 degradation at 30 nM incubated for 24 hrs in presence of NEDD8-activating E1 enzyme inhibitor MLN4924 by Western blot analysis.
Series [14] can be described thus: Tmax in ICR mouse at 25 mg/kg, ip by LC-tandem mass spectrometry analysis. The class given is ADME, organism-based. The conditions noted are these: in vivo. Summed up: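 Female ICR mice (20-23 g, 6-7 weeks, n = 3) given a single 25 mg/kg ip dose in 5% DMSO/15% Solutol HS15/80% D5W; plasma at 0.5, 1, 2, 4, 6, 8 and 24 h, protein precipitated with methanol, drug quantified by LC-MS/MS against a standard curve.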

Series [15] is described as follows: Acute toxicity in Balb/c mouse xenografted with SW-620 cells assessed as mean weight loss at 10 mg/kg, ip qd administered for 5 days in presence of TMZ measured on day 9 relative to control. It is filed as organism-based. Particulars: in vivo, 216 h, time 9 day. In a few lines:
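Male BALB/c nude mice carried SW620 xenografts (6×10^6 cells s.c.), randomized at ~150 mm³ (6 per group). TMZ 50 mg/kg was given orally once daily on days 0-4, 45 min after the partner drug. Partners were 5 or 10 mg/kg intraperitoneally or 10 mg/kg by oral gavage, daily for 5 days. Vehicle was 5% DMSO/20% PEG400/10% Cremophor EL/65% saline. Tumor volume and body weight were recorded 2-3 times weekly.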

The test system of series [16] is CAPAN-1. Put plainly: Potentiation of cisplatin induced antitumor activity against CAPAN-1 cells xenografted in Balb/c mouse at 50 mg/kg, ip qd administered for 5 days measured on day 16. The class given is functional, organism-based. Particulars: time 16.0 day. Summed up:
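Male BALB/c nude mice carried Capan-1 xenografts (5×10^6 cells s.c.), randomized at ~150 mm³ (6 per group). Treatment was 25 or 50 mg/kg intraperitoneally or 100 mg/kg by oral gavage, once daily on days 0-4. Cisplatin 6 mg/kg in saline was given intraperitoneally on day 2, 45 min after the partner drug. Tumor volume and body weight were measured 2-3 times weekly.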

Series [17] addresses T1, Protein cereblon/Poly [ADP-ribose] polymerase 1. The experiment in a line: Protac activity at CRBN/PARP1 in human MDA-MB-436 cells assessed as induction of PARP1 degradation incubated for 24 hrs by Western blot analysis. It is filed as cell-based. In a few lines: (§2)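 Concentration-response over a wide range, 24 h exposure; PARP1 quantified by western blot and normalized to β-tubulin density; DC50 derived from two biologically independent experiments.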
Target sequence in this assay (P09874 whole entry): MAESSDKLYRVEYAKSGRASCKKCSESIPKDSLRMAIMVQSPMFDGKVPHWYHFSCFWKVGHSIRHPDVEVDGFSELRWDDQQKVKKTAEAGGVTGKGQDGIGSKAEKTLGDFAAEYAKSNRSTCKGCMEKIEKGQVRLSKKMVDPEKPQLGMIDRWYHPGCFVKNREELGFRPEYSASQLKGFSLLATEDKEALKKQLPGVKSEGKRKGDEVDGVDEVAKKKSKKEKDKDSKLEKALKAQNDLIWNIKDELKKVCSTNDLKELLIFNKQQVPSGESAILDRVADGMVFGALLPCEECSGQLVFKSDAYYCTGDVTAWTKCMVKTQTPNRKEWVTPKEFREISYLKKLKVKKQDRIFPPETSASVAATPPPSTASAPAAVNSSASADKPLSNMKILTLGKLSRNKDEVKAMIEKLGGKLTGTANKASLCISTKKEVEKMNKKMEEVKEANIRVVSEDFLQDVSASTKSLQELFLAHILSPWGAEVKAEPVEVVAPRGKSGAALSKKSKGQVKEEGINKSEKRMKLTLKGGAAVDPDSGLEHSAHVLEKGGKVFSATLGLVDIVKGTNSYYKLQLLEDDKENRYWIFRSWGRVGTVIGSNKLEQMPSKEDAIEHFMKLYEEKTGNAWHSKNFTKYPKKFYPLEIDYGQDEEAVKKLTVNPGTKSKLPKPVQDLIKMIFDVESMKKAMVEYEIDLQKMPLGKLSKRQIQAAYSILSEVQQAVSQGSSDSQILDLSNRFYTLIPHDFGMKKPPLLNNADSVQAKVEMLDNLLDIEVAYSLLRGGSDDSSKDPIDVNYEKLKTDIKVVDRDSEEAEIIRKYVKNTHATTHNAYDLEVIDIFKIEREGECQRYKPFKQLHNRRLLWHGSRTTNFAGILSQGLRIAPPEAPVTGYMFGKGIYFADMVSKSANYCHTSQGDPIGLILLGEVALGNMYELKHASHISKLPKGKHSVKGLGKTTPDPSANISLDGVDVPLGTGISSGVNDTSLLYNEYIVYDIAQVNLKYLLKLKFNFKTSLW
Target sequence in this assay (Q96SW2 whole entry): as the sequence (Q96SW2 whole entry partner) above

For series [18] the target is unchanged. Put plainly: Protac activity at CRBN/PARP1 in human SW-620 cells assessed as induction of PARP1 degradation at 30 nM measured within 1 hr by Western blot analysis. Particulars: time hrs <=1. It is filed as cell-based. Summed up:
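Time course at 30 nM in MDA-MB-436 or SW620 cells; PARP1 immunoblotted at successive time points, β-tubulin as loading control.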

Series [19] has the same target. Put plainly: Protac activity at CRBN/PARP1 in human PC-3 cells assessed as induction of PARP1 degradation at 30 nM incubated for 1 to 24 hrs by Western blot analysis. It is filed as cell-based. The conditions noted are these: time hrs 1-24.
For series [20] the target is unchanged. The experiment in a line: Protac activity at CRBN/PARP1 in human SW-620 cells assessed as induction of PARP1 degradation incubated for 24 hrs by Western blot analysis. The class given is cell-based. In a few lines:
as §2
Target sequence in this assay (P09874 whole entry): as the sequence (P09874 whole entry) above
Target sequence in this assay (Q96SW2 whole entry): as the sequence (Q96SW2 whole entry partner) above

Series [21] can be described thus: AUC (0 to infinity) in ICR mouse at 25 mg/kg, ip by LC-tandem mass spectrometry analysis. The class given is ADME, organism-based. The arrangement: time infinity, route intraperitoneal, dose 25 mg/kg. Particulars: in vivo. Summed up:
as §1

Calls of active or inactive are those of the source. The calls are words filed in the database; no cut-off is given here.

On to `O=C(CCCCCCCCCCC(=O)N1CCN(C(=O)c2cc(Cc3n[nH]c(=O)c4ccccc34)ccc2F)CC1)NCCNc1cccc2c1C(=O)N(C1CCC(=O)NC1=O)C2=O` (stereo unspecified), for which, in series [1], the AUC is 5320 ng·h/mL. Moreover, the result in series [2], in [5], in series [7], in series [8], in series [16] and in [18] was Active. The result in series [19] was Active. Moreover, the outcome in [3], in [9], in series [12] and in [13] was inactive. Also, the Activity result in series [4] is “Non-Toxic”; in series [10], “Non-Toxic”; in [15], 15%. The concentration at 4 h in series [6] came to 182 nM. In series [11], this compound yielded a concentration at 0.25 h of 2100 nM. Further, in [14], the Tmax was 15 min. Moreover, the DC50 in series [17] came to 1.26 nM; in series [20], 0.509 nM. Further, the AUC(0-inf) in series [21] is 5360 ng·h/mL.

In general, AUC refers to concentration integrated over time. A low value points to low exposure. As usually defined, the Tmax is the time from dosing to the highest level. For orientation: DC50 means the concentration at which degradation of the target reaches its halfway point. What is called AUC(0-inf) is the area under the concentration-time curve extrapolated to infinity.
